H9c2 protect – protects H9c2 cardiomyocytes from peroxide injury. H2O2 injury protection, ATPLite, 2 h. protection from H2O2 cell death, % at 20 µM. hit rate 0.63% among 360,000. AID 588492;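 active = compounds giving at least 50% protection of heart cells from peroxide-induced death in the single-dose screen, raw or plate-pattern-corrected value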;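 note: 0% = DMSO wells with peroxide and 100% = DMSO wells without peroxide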
Exocytosis inh – blocks lytic granule exocytosis; TALL-104 LAMP-1 surface exposure, flow cytometry; cells stimulated with thapsigargin and PMA; inhibition, % at 10 µM; hit rate 0.66% among 360,000;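 active = inhibition above about 55%, limit read from the data; inconclusive = no clear call, values can overlap the other calls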
HNF4A DNA FP – change in binding of human HNF4 alpha to DNA; activity change, % at 10 µM; hit rate 0.3% among 360,000; HNF4a-FITC DNA binding, fluorescence polarization, 1 h; in the data active = activity change above about 30%, passing the limit was not always enough
SENP1 inh – blocks the human SENP1 SUMO protease catalytic domain. hit rate 0.21% among 360,000. recombinant SENP1 catalytic domain, CyPet-SUMO1-YPet FRET cleavage. Q9P0U3. inhibition, % at 10 µM;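 active = inhibition at least 30% at 10 µM, raw YFP signal under a set limit, fluorescence ratio 0.5 to 1.5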;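 note: 0% = enzyme with DMSO and 100% = no enzyme wells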
Target sequence (Q9P0U3 419-644 limits assumed): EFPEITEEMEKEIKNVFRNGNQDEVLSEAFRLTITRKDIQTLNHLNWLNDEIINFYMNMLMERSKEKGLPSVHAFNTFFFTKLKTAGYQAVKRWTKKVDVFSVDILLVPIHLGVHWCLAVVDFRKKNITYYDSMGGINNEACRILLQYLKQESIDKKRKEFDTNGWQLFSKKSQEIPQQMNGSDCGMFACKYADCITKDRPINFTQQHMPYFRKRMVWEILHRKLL
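Material – human SENP1 catalytic domain · Input – SENP1 enzyme, 20 pM final · Compound dosing – single concentration of 10 µM compound, 0.5% DMSO final · Timing – enzyme reaction for 50 min at room temperature, dark · Measured by – FRET fluorescence in CFP and YFP emission channels · Control set – no-enzyme wells low, DMSO-plus-enzyme wells high control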
DSG3 Ab inh – inhibitors of pemphigus antibody binding to human desmoglein-3. DSG3-coupled beads, scFv-anti-DSG3-GFP binding, flow cytometry; hits give low values. binding (percent of control), % at 10 µM. hit rate 0.48% among 310,000;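 active = binding more than 3 SD below its plate's average and above zero; inconclusive = below that plate limit but binding exactly zero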;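 note: hits lower antibody fragment binding to DSG3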
Myeloid diff 2 – compounds promoting myeloid differentiation; ER-HoxA9 myeloid progenitors, lysozyme-GFP differentiation, flow cytometry; calls only at 10 µM; hit rate 1% among 360,000;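 active = normalized GFP-positive differentiation at or above the plate's own cutoff, the solvent-only control mean plus 3 SD; inconclusive = no clear call, values can overlap the other calls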;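 note: cells exposed to compound for four days before flow analysis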
Active calls of the source: *; i = inactive; ? = inconclusive; . = no result given; + = active, no number. Rows were chosen to be rich in hits. Some 3% of all compounds tested hit in one or more screens of this group.

SMILES | H9c2 protect | Exocytosis inh | HNF4A DNA FP | SENP1 inh | DSG3 Ab inh | Myeloid diff 2
O=C(Nc1cccc(NC(=O)c2ccc([N+](=O)[O-])o2)c1)c1ccco1 | 57* | -12 | -1 | 0 | 53* | ?
Oc1c(C(Nc2cccc(C(F)(F)F)c2)c2cccnc2)ccc2cccnc12 (centres undefined) | 59* | 4 | -4 | 0 | 125 | i
O=C(O)CN1C(=O)/C(=C\c2ccc(OC(=O)c3ccco3)cc2)SC1=S | 0 | -14 | 73* | 39* | 110 | i
CC(C)=CCN1CCN(Cc2cc(C(C)C)n[nH]2)CC1CCO (centres undefined) | 2 | 5 | 0 | -1 | 78 | +
C[C@@H](OC(=O)c1[nH]cnc1C(=O)NCc1ccc(CNC(=O)OC(C)(C)C)cc1)c1ccccc1 | 59* | 11 | 1 | 3 | 103 | i
CCOC(=O)c1cc(-c2ccc(/C=C3/C(=O)N(c4ccc(C(=O)O)cc4)N=C3C)o2)ccc1Cl | 14 | 22 | -4 | 1 | 63* | +
CCn1c(C)c(C(C)=O)c(N2CCN(c3ccccc3)CC2)nc1=S | 2 | -2 | 10 | -18 | 171 | i
CCc1ccc(N(C(=O)CCC(=O)Nc2cc(C)on2)C(C(=O)NC(C)(C)C)c2ccc(OC)cc2)cc1 (centres undefined) | -2 | -4 | 1 | 1 | 120 | i
Cc1cccc(N(C)S(=O)(=O)c2ccc(-c3cnc(C4CC4)o3)cc2)c1 | -4 | 0 | 1 | 0 | 112 | ?
CCOC(=O)C(C)Sc1ncc(-c2ccc(Cl)cc2)cn1 (centres undefined) | -8 | 0 | 73* | 1 | 98 | i
Cc1cccc(NC(=S)N(CCN(C)C)Cc2cccs2)c1 | -4 | 0 | 3 | -2 | 106 | i
COc1[nH]c(/N=C/c2ccccc2)c(C#N)c1C#N | 4 | -1 | -2 | 70* | . | i
COc1ccc(NC(=O)CCOc2ccccc2C)cc1S(=O)(=O)N1CCCCC1 | -6 | 3 | 1 | 0 | 93 | i
COc1ccc(OC)c(C(=O)COC(=O)COc2ccccc2F)c1 | 1 | -1 | 1 | 1 | 100 | i
COc1cc(-n2c(=O)c3ccccc3n(Cc3cc(=O)n4ccccc4n3)c2=O)cc(OC)c1OC | 57* | 3 | 1 | 1 | 98 | i
CC1=C(C#N)C(=O)NC1(C)O (centres undefined) | -2 | -15 | -2 | -5 | 100 | i
O=C(COc1cc(F)ccc1[N+](=O)[O-])N1N=C(c2cccs2)CC1c1ccco1 (centres undefined) | -16 | 4 | 1 | -2 | 101 | i
COC(=O)c1c(NC(=O)Cc2cccs2)sc2c1CCC(C)C2 (centres undefined) | -14 | -1 | 1 | -5 | 94 | i
COc1ccc(Nc2nc3ccccc3n3nnnc23)cc1 | 32 | -2 | -7 | -56 | 104 | i
CN(C(=O)CSc1nc2ccccc2c(=O)n1C)C1CCS(=O)(=O)C1 (centres undefined) | -5 | 8 | -3 | 3 | 126 | i
O=C(NCC1CCCN1S(=O)(=O)c1cccs1)C(=O)Nc1ccccc1Cl (centres undefined) | 0 | 5 | 0 | -17 | 131 | i
CCn1c2ccccc2c2cc(NC(=O)c3ccc(Br)o3)ccc21 | 7 | 0 | 31 | -18 | . | +
CCOc1ccc(N(CC(=O)N2CCc3ccccc32)S(=O)(=O)c2c(C)noc2C)cc1 | -3 | -3 | 0 | 1 | 105 | +
COc1ccc(OC)c(NC(=O)COC(=O)c2c3c(nc4ccccc24)CCCC3)c1 | 56* | 6 | 1 | -3 | 102 | ?
COc1cc([N+](=O)[O-])ccc1NC(=O)COC(=O)c1c[nH]c(=O)[nH]c1=O | 0 | -1 | -2 | 1 | 119 | i
SMILES | H9c2 protect | Exocytosis inh | HNF4A DNA FP | SENP1 inh | DSG3 Ab inh | Myeloid diff 2
COc1ccc(-c2cnn3c(N)c(S(=O)(=O)c4ccccc4)cnc23)cc1 | -1 | 0 | -2 | 0 | 100 | i
CN(C)c1ccc(C(C(=O)NCc2ccccc2)N(Cc2cccnc2)C(=O)c2snc(C(N)=O)c2N)cc1 (centres undefined) | 61* | -7 | -2 | 0 | . | i
CCCN(CCC)S(=O)(=O)c1ccc(C(=O)Nc2nnc(-c3cc(OC)cc(OC)c3)o2)cc1 | 54* | 7 | 0 | 0 | 97 | ?
N#Cc1c(N)nc(SCc2ccccc2)c(C#N)c1-c1ccco1 | -2 | 27 | 2 | -19 | 82 | i
Cc1cc(=O)oc2cc(OCC(=O)NCCc3ccccc3)ccc12 | 1 | -1 | 5 | 1 | 97 | +
Cc1cc(=O)oc2c3c(cc(OCC(=O)NCCCn4ccnc4)c12)OC(C)(C)CC3 | 5 | -3 | 2 | 0 | 93 | i
COCCCN(Cc1cccs1)S(=O)(=O)c1csc(C(N)=O)c1 | 0 | -6 | 0 | 0 | 99 | i
CC1Cc2ccccc2N1C(=O)c1cc2c(=O)n3ccccc3nc2n1C (centres undefined) | 66* | 0 | 4 | -68 | . | i
Cc1ccc(C(=O)CC(=O)COc2ccc(Cl)cc2)cc1 | 72* | -1 | 1 | 2 | 83 | i
CC(=O)CCC(=O)N1CCCC(N2CCN(c3cccc(Cl)c3)CC2)C1 (centres undefined) | 5 | -4 | -1 | -1 | 127 | i
CC(C)Nc1ncnc2c1cnn2Cc1ccc(Cl)cc1 | 10 | -8 | 2 | 0 | 94 | i
CC1(C)C(=O)Nc2ccccc2N1C(=O)COC(=O)c1cc(Cl)cc(Cl)c1 | 1 | 12 | 0 | 1 | 102 | i
Cc1ccc2cc(-c3noc(C4CCCCC4)n3)c(=O)[nH]c2c1 | -15 | 1 | 5 | -2 | -18* | i
N#C/C(C(=O)Nc1ccc(Cl)cc1)=C(/S)Nc1ccccc1 | -5 | 31 | -2 | -1 | 74* | i
COc1ccc(NC(=O)CSc2nc(C3CC3)nc3ccccc23)cc1 | -2 | 26 | -3 | 1 | 104 | +
CCOC(=O)C1=C(CC)Nc2ccccc2N=C1NC(=O)c1ccc(S(=O)(=O)N(C)C)cc1 | 81* | 4 | -3 | 0 | 90 | i
O=C1OCCN1C(=O)[C@H]1[C@H](c2ccc([N+](=O)[O-])cc2)C(c2ccccc2)=NN1c1ccc(Br)cc1 | 55* | 2 | -2 | 2 | 90 | i
Cc1cc(OCC(=O)NNC(=O)CCc2ccccc2)ccc1Br | -4 | 0 | 2 | 0 | 98 | i
CC(C)c1nc(SCC(=O)NC2CCCC2)c2ccccc2n1 | 0 | 3 | 0 | 1 | . | +
CC[n+]1c(/C=C/N(C)c2ccccc2)oc2ccc(F)cc21 | -9 | -3 | 60* | 1 | 270 | ?
CC(=O)N1CCC(C(=O)N2c3ccccc3N=C(c3ccc(C(F)(F)F)cc3)C2C(=O)NC(C)(C)C)CC1 (centres undefined) | . | -8 | 0 | 8 | . | i
O=C(NC(Cc1ccccc1)C(=O)O)/C(=C/c1cccc([N+](=O)[O-])c1)NC(=O)c1ccco1 (centres undefined) | 12 | 1 | -1 | -37 | 103 | i
Cc1cc(O)ccc1Nc1nc(-c2cccs2)cs1 | -17 | 1 | 4 | 4 | 107 | +
O=C1NC[C@@H](CCCCN2C[C@H](Cc3ccc(O)cc3)N(CCC3CCCCC3)C(=O)C2=O)N(CCc2ccc(O)cc2)C1=O | . | -5 | -3 | 2 | . | i
COc1ccc(C(=O)N/N=C/c2cc(Br)ccc2O)cc1OC | 60* | 7 | 1 | -43 | 96 | .

Screening data: PubChem, several laboratories
